Data: ChEMBL document CHEMBL3244059, “Synthesis and pharmacological activity of a phosphate ester of delta8-tetrahydrocannabinol” (J Med Chem, 1978)
The source made the active and inactive calls. The calls are words filed in the database; no cut-off is given here.

Experiments:
[1] = Acute toxicity in iv dosed ddN mouse assessed as mortality after 24 hrs; format: organism-based; details: in vivo
How it was run: (§1)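 Mice dosed iv via tail vein, 0.1 mL/10 g body weight; parent compound as suspension in 1% Tween 80, phosphate as solution in saline. Eight animals per dose.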

Mus musculus [2] = test: Cataleptogenic activity in iv dosed ddN mouse assessed as induction of catalepsy after 30 mins by bar test; format: functional, organism-based
How it was run: (§2)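 Catalepsy scored by a modified simple bar test at 30 and 60 min after iv tail-vein injection (0.1 mL/10 g; 1% Tween 80 suspension or saline solution). Eight mice per dose; vehicle controls. ED50 with 95% confidence limits at peak time.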

Mus musculus [3] = test: Cataleptogenic activity in iv dosed ddN mouse assessed as induction of catalepsy after 30 to 60 mins by bar test; format: functional; how it was run: as §2
Mus musculus [4] = test: Potentiation of thiopental-induced sleep in iv dosed ddN mouse assessed as loss of righting reflex after 60 mins administered with 1% Tween-80; format: functional, organism-based
How it was run: (§3)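 Pretreatment given iv (saline solution or 1% Tween 80 suspension; vehicle controls for each), followed 30 or 60 min later by thiopental 80 mg/kg iv. Sleep measured as loss of righting reflex. Potentiation counted positive when sleeping time exceeded twice the matching control. Eight mice per dose; ED50 with confidence limits.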

Mus musculus [5] = test: Potentiation of thiopental-induced sleep in iv dosed ddN mouse assessed as loss of righting reflex after 30 to 60 mins; format: functional; how it was run: as §3
Mus musculus [6] = test: Hypothermic activity in ddN mouse assessed as reduction of rectal temperature at 10 mg/kg, iv after 1 hr; format: functional
How it was run: (§4)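 Rectal temperature taken with a thermistor thermometer after iv tail-vein dosing at 10 or 20 mg/kg (1% Tween 80 suspension or saline solution). Room held at 23 ± 1 °C; time course followed up to 5 h. Decline reported as mean ± SE of eight mice.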

Mus musculus [7] = test: Hypothermic activity in ddN mouse assessed as reduction of rectal temperature at 20 mg/kg, iv after 1 hr; format: functional; how it was run: as §4
Mus musculus [8] = test: Acute toxicity in ddN mouse assessed as mortality up to 160 mg/kg, iv after 24 hrs; format: organism-based; design: dose 160 mg/kg, route intravenous; details: in vivo; how it was run: as §1
Mus musculus [9] = test: Cataleptogenic activity in iv dosed ddN mouse assessed as induction of catalepsy after 60 mins by bar test; format: functional; how it was run: as §2
Mus musculus [10] = test: Potentiation of thiopental-induced sleep in iv dosed ddN mouse assessed as loss of righting reflex after 60 mins administered with saline; format: functional; how it was run: as §3
Mus musculus [11] = test: Hypothermic activity in ddN mouse assessed as reduction of rectal temperature at 10 mg/kg, iv after 2 hrs; format: functional; how it was run: as §4
Mus musculus [12] = test: Hypothermic activity in ddN mouse assessed as reduction of rectal temperature at 20 mg/kg, iv after 2 hrs; format: functional; how it was run: as §4
[13] = Drug metabolism in mouse liver homogenates assessed as compound hydrolysis at pH 9.6 after 15 mins by spectrophotometric analysis in presence of alkaline phosphatase; format: ADME, tissue-based; details: read-out: Drug metabolism
How it was run: (§5)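 Substrate (1.5 μmol) incubated at 37 °C with mouse liver homogenate (equivalent to 0.1 g liver) in 0.1 M glycine buffer pH 9.6 or 0.1 M acetate buffer pH 5.0. Sampled at 15, 30 and 60 min. Percent hydrolysis given as mean of duplicate determinations.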

[14] = Drug metabolism in mouse liver homogenates assessed as compound hydrolysis at pH 9.6 after 30 mins by spectrophotometric analysis in presence of alkaline phosphatase; format: ADME, tissue-based; details: read-out: Drug metabolism; how it was run: as §5
[15] = Drug metabolism in mouse liver homogenates assessed as compound hydrolysis at pH 9.6 after 60 mins by spectrophotometric analysis in presence of alkaline phosphatase; format: ADME, tissue-based; details: read-out: Drug metabolism; how it was run: as §5
[16] = Drug metabolism in mouse liver homogenates assessed as compound hydrolysis at pH 5 after 15 mins by spectrophotometric analysis in presence of alkaline phosphatase; format: ADME, tissue-based; details: read-out: Drug metabolism; how it was run: as §5
[17] = Drug metabolism in mouse liver homogenates assessed as compound hydrolysis at pH 5 after 30 mins by spectrophotometric analysis in presence of alkaline phosphatase; format: ADME, tissue-based; details: read-out: Drug metabolism; how it was run: as §5
[18] = Drug metabolism in mouse liver homogenates assessed as compound hydrolysis at pH 5 after 60 mins by spectrophotometric analysis in presence of alkaline phosphatase; format: ADME, tissue-based; details: read-out: Drug metabolism; how it was run: as §5

Compound	LD50 at 24 h [1] [mg/kg]	Activity (Mus musculus [2])	ED50 (Mus musculus [3]) [mg/kg]	Activity (Mus musculus [4])	ED50 (Mus musculus [5]) [mg/kg]	T (Mus musculus [6]) [°C]	T (Mus musculus [7]) [°C]	Activity (Mus musculus [8])	Activity (Mus musculus [9]) [%]	Activity (Mus musculus [10]) [%]	T (Mus musculus [11]) [°C]	T (Mus musculus [12]) [°C]	metabolised at 0.25 h [13] [%]	metabolised at 0.5 h [14] [%]	metabolised at 1 h [15] [%]	metabolised at 0.25 h [16] [%]	metabolised at 0.5 h [17] [%]	metabolised at 1 h [18] [%]
CCCCCc1cc(O)c2c(c1)OC(C)(C)[C@@H]1CC=C(C)C[C@@H]21 [DELTA-8-TETRAHYDROCANNABINOL]	27.5	Active	3.3	Active	1.2	3.8	4.8	–	–	–	–	–	–	–	–	–	–	–
CCCCCc1cc2c(c(OP(=O)([O-])[O-])c1)[C@@H]1CC(C)=CC[C@H]1C(C)(C)O2.[Na+].[Na+]	–	–	37	–	17.5	–	–	Non-toxic	10	7	2.4	5	7.8	13.9	24.5	15.3	20.7	29.2
O=[N+]([O-])c1ccc(OP(=O)(O)O)cc1 [p-NITROPHENYLPHOSPHATE]	–	–	–	–	–	–	–	–	–	–	–	–	21.5	36.4	73.6	88.9	96.7	97.7
